Shown are actives, neighbours in structure and some others; about 2.3% of the full set was active somewhere.
TRPC6 inhibitor: blocks the mouse TRPC6 cation channel. HEK293-TRPC6, membrane potential dye, ACh-evoked depolarization; active compounds read low. 310,000 compounds, 1.1% hits. Q61143. B-score at 10 µM. AID 2553;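 active = B-score under library mean minus 3 SD, initial fluorescence not abnormally high, positive integrated signal ratio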;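 note: B-score derived from integrated fluorescence ratio over the kinetic read; more negative B-score means stronger inhibition of depolarization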
TRPC4 block: inhibitors of mouse TRPC4 channel; Q9QUQ5; HEK293 TRPC4beta/mu-opioid, DAMGO-evoked Fluo4 calcium flux; active compounds read low; B-score at 10 µM; 300,000 compounds, 0.39% hits;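 active = B-score over 3 SD under the library average, no early fluorescence shift, positive overall ratio signal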
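Material: HEK293 cells with stable TRPC4beta plus mu-opioid receptor expression; probe or stimulus: DAMGO in two steps, submaximal then maximal; technique: Fluo4 calcium fluorescence by kinetic imaging, 5 s 1 Hz baseline; measure: integrated fluorescence ratio relative to baseline, converted to per-well B score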
TRPC6 act: mouse TRPC6 channel activation; Q61143; HEK293-TRPC6 membrane potential dye fluorescence; active compounds read high; B-score at 10 µM; 310,000 compounds, 0.13% hits; AID 2550;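 active = B-score of the integrated fluorescence ratio above library mean plus 3 SD, and starting fluorescence ratio within library mean plus 5 SD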;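 note: higher score means more depolarization so channel activation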
TRPC4 act: activators of mouse TRPC4 channel | HEK293 TRPC4beta/mu-opioid, Fluo4 calcium fluorescence; active compounds read high | B-score at 10 µM | 310,000 compounds, 0.49% hits | Q9QUQ5;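 active = B-score above 5 SD of library B-scores, and initial fluorescence ratio not above library mean plus 5 SD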;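 note: positive B-score marks a calcium rise read as TRPC4 activation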
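Assay system: HEK293 cells stably co-expressing mouse TRPC4beta and mu-opioid receptor / Timing: Fluo4 dye loading 45 min at room temperature, 110 s recording / Signal: Fluo4 calcium-sensitive dye fluorescence, kinetic, 1 Hz baseline / Read-out: integrated baseline-normalised fluorescence ratio, converted to per-well B score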
TRPC4 PAM: TRPC4 (mouse) allosteric potentiation. Q9QUQ5. HEK293 TRPC4beta/mu-opioid, DAMGO EC20, Fluo-4 Ca2+ flux; active compounds read high. B-score at 10 µM. 310,000 compounds, 0.42% hits. AID 2227;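 active = B-score of calcium response area above 5 SD of library B-scores, with initial fluorescence ratio within 5 SD of library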
Of the large screens only hits and unclear results are named; the others gave an inactive call; ! = a repeat was not active.

Cc1ccc(-c2n[nH]c(=S)n2/N=C/c2c(C)[nH]n(-c3ccccc3)c2=O)cc1	none
COc1cccc(CN2CCNC(=O)C2CC(=O)N(C)CCc2ccccn2)c1OC (stereo unspecified)	TRPC4 act 93
CCCOc1cc(C)c(S(=O)(=O)n2ccc(C)n2)cc1C	TRPC4 PAM 13
Cc1nn(C)c(Cl)c1CN1CCCC(CCC(=O)NCc2ccccc2F)C1 (stereo unspecified)	none
Cc1ccc(C(=O)NCC2CCCN2S(=O)(=O)c2cccs2)cc1C (stereo unspecified)	none
CN1CCN(Cc2cn[nH]c2-c2ccc(F)cc2F)[C@@H](c2ccccc2)C1	TRPC4 block -5
Cc1sc2ncnc(NCC(c3ccccc3)N(C)C)c2c1C (stereo unspecified)	TRPC4 act 218
Nc1nonc1OCCN1CCN(c2ccc([N+](=O)[O-])c3cccnc23)CC1	TRPC4 act 93, TRPC4 PAM 23
CCOc1ccccc1-n1c(SCC(=O)Nc2nccs2)nnc1-c1ccoc1C	TRPC4 block -6
CC1(C)CC2CC(C)(CN2C(=O)c2cc(-c3ccc(O)cc3)on2)C1 (stereo unspecified)	TRPC4 block -6
CC[n+]1c(/C=C/N(C)c2ccccc2)oc2ccc(F)cc21	none
C=CCNc1nc(N2CCCC2)nc2ccccc12	TRPC4 block -7
Cc1ccc2nc(C3CCN(S(=O)(=O)c4ccc5ccccc5c4)CC3)[nH]c2c1	none
OCCN(CC#CC(O)(c1ccccc1)C1CCCCC1)CCO (stereo unspecified)	none
C=CCOc1ccc(CN(C)Cc2nc3cc(C(F)(F)F)ccc3c(=O)[nH]2)cc1	TRPC4 PAM 15
S=c1[nH]nc(COc2ccc(Cl)cc2Cl)n1-c1ccccc1	TRPC4 act 54
Cn1c2ccccc2c2nnc(SCC(=O)NCc3ccoc3)nc21	none
COc1cc(NC(C)CCCN)c2ncccc2c1Oc1ccccc1 (stereo unspecified)	TRPC4 act 83
COCCCn1c(=N)c(C(=O)NCC2CCCO2)cc2c(=O)n3ccccc3nc21 (stereo unspecified)	none
COc1cc2c(cc1OC)CN(CC(=O)NC(=O)NCc1ccccc1)CC2	none
Cc1cc(Cl)c(OCCOCCN2CCNCC2)c(Cl)c1	TRPC4 act 62
C=CCn1c(CCC(O)COCCCCC)n[nH]c1=S (stereo unspecified)	none
O=C(Nc1cccc(/C=C/c2ccccn2)c1)c1ccc(-n2cncn2)c([N+](=O)[O-])c1	none
COCC(=O)Nc1ncc(S(=O)(=O)c2ccc([N+](=O)[O-])cc2)s1	none
Cc1cc(N2CCOCC2)nc2ccccc12	none
O=c1nc(-c2ccccc2)cc(-c2ccccc2)[nH]1	none
O=C(COc1ccc(F)cc1Cl)N(Cc1nnc(-c2ccccc2Cl)o1)C1CC1	none
O=C(CSc1nc2ccccc2c(=O)[nH]1)c1cccs1	none
COc1ccc(C(CNC(=O)c2ccccc2SC)N(C)C)cc1 (stereo unspecified)	TRPC4 act 88
Cc1csc2c(N3CCN(C(=O)c4ccc(C(C)(C)C)cc4)CC3)ncnc12	TRPC4 act 67
CN(C)S(=O)(=O)c1cccc(COC(=O)c2ccc(Cl)cc2O)c1	TRPC4 PAM 17
CCOC(=O)c1cc(=O)n(Cc2ccccc2C)c2ccccc12	TRPC4 PAM 15
Cn1c(N/N=C/c2ccccc2)nc2sc3c(c2c1=O)CCC3	none
O=C(c1cccc(S(=O)(=O)N2CCCC2)c1)N1CCN(c2ccccc2F)CC1	none
Cc1ccc(Cl)cc1N1CCN(Cc2nc3ccsc3c(=O)[nH]2)CC1	TRPC4 PAM 28
CCCc1nc2ccccc2n1CCOc1ccccc1	TRPC4 block -6
CC(C)Cc1nc(SCC(=O)N2CCCC2)c2c(=O)n(C)c(=O)n(C)c2n1	none
Cc1ccc(C)c(-n2cc(CN3CCCN(C=O)CC3)c(-c3ccccc3)n2)c1	TRPC4 act 72
CCN(CC(=O)Nc1c(F)cccc1F)C(=O)c1ccc(C)c(S(=O)(=O)N2CCCCC2)c1	none
CCOc1ccc(NC(=O)CC2C(=O)N(CC)C(=S)N2CCN2CCOCC2)cc1 (stereo unspecified)	none
